Results published in publication PMC6497404 (Vaccine, 2019).

Experiments:
BALB/c mice = experiment: Serum antibody ELISA after immunization with antigen-pulsed dendritic cells; type: in vivo, mouse; conditions: after first booster; mimotope-pulsed DCs i.p.; sera diluted 1:200
Procedure, shortened: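 Female BALB/c mice, 5–7 weeks old. Bone-marrow DCs pulsed with peptide antigen (1 μM) on day 6, matured with PGE₂ (10⁻⁷M) plus LPS (2 μg/ml) for 24h from day 7, washed on day 9. 5 × 10⁵ DCs in DPBS given i.p., with i.p. boosts of fresh pulsed DCs without adjuvant at days 14 and 28. Controls received DCs or DPBS. Sera diluted 1:200 and tested by ELISA.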

[1] = tested on: C. albicans SC5314 (disseminated candidiasis in BALB/c mice); experiment: Active vaccination; type: in vivo, Candida albicans; conditions: mimotope-pulsed DCs; lethal i.v. challenge; extended observation

Sequence	Antibody ELISA titers in immune sera against the mimotope (BALB/c mice)	Protection against disseminated candidiasis (mimotope vaccination) [1]
HYKTYGGYW [PS31]	highest	
SWYEGLRLI [PS55]		neither of the two other mimotopes PS55 or PS76 induced protection
SYLTTGGFW [PS28]	highest	
WVPPGSWYL [PS2]	highest	
YRQFVTGFW [PS76]		neither of the two other mimotopes PS55 or PS76 induced protection
